One may read the IC50 as the concentration that inhibits the measured activity by half.

We go through eight compounds from ChEMBL document CHEMBL3286301, “Solving time-dependent CYP3A4 inhibition for a series of indole-phenylacetic acid dual antagonists of the PGD(2) receptors CRTH2 and DP” (Bioorg Med Chem Lett, 2014).

Molecules are shown by their SMILES.

For one series, the target named is CYP3A4 (Homo sapiens, UniProt P08684). Description: Time dependent inhibition of human liver microsome CYP3A4 activity assessed as percentage remaining activity by measuring 6-beta-OH-testosterone formation at 15 uM for 15 mins using 200 uM testosterone as a substrate by LC/MS/MS analysis. The class given is ADME. The following applies: liver microsomes, probe testosterone, read-out: Activity. The essentials: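 Pooled human liver microsomes (1.0 mg/mL) in 100 mM potassium phosphate, pH 7.4, preincubated with compound (15 µM) and 1 mM NADPH for 15 min. Then diluted 1:10 into a secondary incubation with 200 µM testosterone (saturating) plus 1 mM NADPH for 20 min. Stopped with acetonitrile containing deuterated internal standard. 6β-OH-testosterone measured by LC/MS/MS; % remaining activity reported. Average of at least two experiments.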
Chain of CYP3A4 (P08684 whole entry): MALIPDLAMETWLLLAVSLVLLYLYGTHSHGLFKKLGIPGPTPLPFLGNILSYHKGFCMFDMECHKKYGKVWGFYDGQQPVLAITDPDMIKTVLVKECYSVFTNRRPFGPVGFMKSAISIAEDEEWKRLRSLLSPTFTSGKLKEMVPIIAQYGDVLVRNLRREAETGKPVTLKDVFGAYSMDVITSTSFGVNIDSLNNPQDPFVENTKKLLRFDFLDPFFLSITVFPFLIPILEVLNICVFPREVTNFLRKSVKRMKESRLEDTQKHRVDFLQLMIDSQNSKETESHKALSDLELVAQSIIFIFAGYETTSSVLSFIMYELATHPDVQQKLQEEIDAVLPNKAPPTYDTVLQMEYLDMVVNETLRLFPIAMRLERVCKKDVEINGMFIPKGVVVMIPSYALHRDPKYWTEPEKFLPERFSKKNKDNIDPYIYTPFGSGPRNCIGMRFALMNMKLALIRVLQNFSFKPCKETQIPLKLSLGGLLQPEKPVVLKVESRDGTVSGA
A general note: Microsomes from liver hold many membrane-bound enzymes, among them those of drug oxidation.

In series [1] the target is T1, Prostaglandin D2 receptor 2 (Homo sapiens, UniProt Q9Y5Y4).
T1 sequence (Q9Y5Y4 whole entry): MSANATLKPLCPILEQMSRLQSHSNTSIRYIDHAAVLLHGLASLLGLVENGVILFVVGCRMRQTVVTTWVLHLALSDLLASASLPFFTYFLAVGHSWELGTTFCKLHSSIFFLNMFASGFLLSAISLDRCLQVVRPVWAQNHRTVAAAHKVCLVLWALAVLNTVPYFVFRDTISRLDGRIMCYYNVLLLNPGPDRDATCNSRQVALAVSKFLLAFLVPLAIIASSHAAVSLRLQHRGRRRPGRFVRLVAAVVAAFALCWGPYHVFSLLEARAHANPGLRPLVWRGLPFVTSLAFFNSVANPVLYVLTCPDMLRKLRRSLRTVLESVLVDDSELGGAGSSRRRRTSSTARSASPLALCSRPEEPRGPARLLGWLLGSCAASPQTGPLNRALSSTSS
Briefly: Displacement of [3H]-PGD2 from human CRTH2 expressed in HEK293 cells in buffer solution with 0.5% bovine serum albumin by scintillation counting. The class given is cell-based. In outline:
(§1)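 Radioligand binding: displacement of ³H-PGD2 from receptor expressed on HEK 293 cells. Run either in buffer with 0.5% bovine serum albumin or in 50% human plasma. IC50 values are the average of at least two experiments.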
A general note: Loss of bound radioactivity is the signal in a displacement assay; it reports binding, not function.

For series [2], the target named is T1, Prostaglandin D2 receptor 2. Briefly: Displacement of [3H]-PGD2 from human CRTH2 expressed in HEK293 cells in presence of 50% human plasma by scintillation counting. The class given is cell-based. In outline: as §1
Series [3] deals with T2, Prostaglandin D2 receptor (Homo sapiens, UniProt Q13258).
T2 sequence (Q13258 whole entry): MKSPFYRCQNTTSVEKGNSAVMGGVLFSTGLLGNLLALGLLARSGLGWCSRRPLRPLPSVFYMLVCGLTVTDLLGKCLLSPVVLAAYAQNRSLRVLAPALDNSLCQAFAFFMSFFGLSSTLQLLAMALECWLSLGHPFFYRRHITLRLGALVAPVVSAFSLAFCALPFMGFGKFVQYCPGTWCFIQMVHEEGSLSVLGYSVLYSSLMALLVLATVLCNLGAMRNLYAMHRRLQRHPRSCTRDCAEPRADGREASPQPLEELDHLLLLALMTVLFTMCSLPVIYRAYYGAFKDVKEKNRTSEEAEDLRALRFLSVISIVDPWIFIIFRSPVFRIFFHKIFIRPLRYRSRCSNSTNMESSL
Briefly: Displacement of [3H]-PGD2 from human DP receptor expressed in HEK293 cells in buffer solution with 0.5% bovine serum albumin by scintillation counting. It is filed as cell-based. In outline: as §1

The target of series [4] is T2, Prostaglandin D2 receptor. Description: Displacement of [3H]-PGD2 from human DP receptor expressed in HEK293 cells in presence of 50% human plasma by scintillation counting. The class given is cell-based. In outline:
as §1

Regarding `COc1cc(CC(=O)O)ccc1Oc1ccc2[nH]c(C3CC3)cc2c1NS(=O)(=O)c1ccc(Cl)cc1Cl`, the activity at 0.25 h, 15 µM on CYP3A4 was determined as 41%. In addition, the IC50 in series [1] came out at 8 nM; in series [2] it was 25 nM; in series [3], 74 nM; in series [4], 350 nM.
`COc1cc(CC(=O)O)ccc1Oc1ccc2[nH]c(CC(C)C)cc2c1NS(=O)(=O)c1ccc(Cl)cc1Cl`: the activity at 0.25 h, 15 µM on CYP3A4 is 38%. Moreover, the IC50 in series [1] is 32 nM; in series [2] it was 48 nM; in series [3], 62 nM; in series [4] it was 110 nM.
With `COc1cc(CC(=O)O)ccc1Oc1ccc2[nH]c(C(C)(C)C)cc2c1NS(=O)(=O)c1ccc(Cl)cc1Cl`, on CYP3A4, the activity at 0.25 h, 15 µM is 81%. Besides, the figures for the 50% inhibitory concentration (IC50) in series [1] and in series [3] were 32 nM and 8400 nM, respectively.
As for `CCCc1cc2c(NS(=O)(=O)c3ccc(Cl)cc3Cl)c(Oc3ccc(CC(=O)O)cc3OC)ccc2[nH]1`, the activity at 0.25 h, 15 µM at CYP3A4 was 79%. Further, the IC50 in series [1] came to 57 nM; in series [2] it was 110 nM; in series [3], 45 nM; in series [4] it was 130 nM.
In the same order, the values of `COc1cc(CC(=O)O)ccc1Oc1ccc2c(cc(C)n2C)c1NS(=O)(=O)c1ccc(Cl)cc1Cl` are 28%, 22 nM, 56 nM, 27 nM and 76 nM.
Turning to `COc1cc(CC(=O)O)ccc1Oc1ccc2[nH]c(C)c(Cl)c2c1NS(=O)(=O)c1ccc(Cl)cc1Cl`, at CYP3A4, the activity at 0.25 h, 15 µM is 87%. Also, the half-maximal inhibitory concentration (IC50) in series [1] was 220 nM; in series [3], 1100 nM.
On to `COc1cc(CC(=O)O)ccc1Oc1ccc2[nH]c(C#N)cc2c1NS(=O)(=O)c1ccc(Cl)cc1Cl`, for which the activity at 0.25 h, 15 µM at CYP3A4 was 73%. Besides, the concentration for half-maximal inhibition (IC50) worked out at 27 nM in series [1], 130 nM in series [2], 82 nM in series [3] and 130 nM in series [4].
On to `COc1cc(CC(=O)O)ccc1Oc1ccc2c(c1NS(=O)(=O)c1ccc(Cl)cc1Cl)CC(=O)N2`, for which, at CYP3A4, the activity at 0.25 h, 15 µM is 103%. The IC50 in series [1] amounted to 3 nM; in series [2] it was 31 nM; in series [3], 17 nM; in series [4] it was 1300 nM.
